An excerpt weighted towards active compounds, which were near 2.5% of everything screened.
MC4R antag cAMP: antagonists of human melanocortin 4 receptor (MC4R). P32245. MC4R-expressing cells, MTII-stimulated cAMP, LANCE TR-FRET. inhibition, % at 6.5 µM. 360,000 tested, 0.48% active;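 active = inhibition above its plate's cutoff, the mean of tested wells on that plate plus 3 SD, cut at about 29% in these data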
Target sequence (P32245 whole entry, looked up): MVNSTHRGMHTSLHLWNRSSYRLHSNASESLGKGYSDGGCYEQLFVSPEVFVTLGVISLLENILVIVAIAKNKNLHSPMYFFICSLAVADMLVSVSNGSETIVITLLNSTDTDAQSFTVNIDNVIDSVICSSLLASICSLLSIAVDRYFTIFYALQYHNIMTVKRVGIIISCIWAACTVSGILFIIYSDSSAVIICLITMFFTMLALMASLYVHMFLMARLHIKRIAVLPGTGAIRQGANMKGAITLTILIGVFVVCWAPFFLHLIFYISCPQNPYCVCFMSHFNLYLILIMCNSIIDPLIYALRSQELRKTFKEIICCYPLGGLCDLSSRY
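Material: human MC4R-expressing U2OS cells. Probe or stimulus: Melanotan II challenge. Dosing: 6.5 µM single dose. Times: 30-min compound, 1-h challenge, 1-h detection, room temperature. Technique: TR-FRET with Eu-cAMP and labeled anti-cAMP, 671 nm. Replication: singlicate.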
NALP1 inh: inhibitors of NALP1 inflammasome in yeast; S. cerevisiae NALP1/ASC/caspase-1 growth, X-gal OD620, 72 h; inhibition, % at 10 µM; 280,000 tested, 0.61% active; in the data active = inhibition mostly above about 24%, no sharp cut-off; inactive = mostly below about 32%
Tb MetRS inh: Trypanosoma brucei MetRS inhibition. purified T. brucei MetRS, ATP depletion, Kinase-Glo luminescence. inhibition, % at 11.9 µM. 360,000 tested, 0.4% active. AID 624268;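 active = inhibition above a per-plate cutoff of the control wells' mean inhibition plus 3 SD, cut at about 5.5% in these data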
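Dosing: 11.9 µM compound single dose, 0.9% DMSO; Assay system: purified T. brucei MetRS enzyme; Measured by: Kinase-Glo luciferase luminescence reporting remaining unconsumed ATP; Schedule: 15 min plus 2 h at 25 °C.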
NLRP3 yeast inh: blocks the NALP3 inflammasome reconstituted in yeast. Yeast reconstituted NLRP3/ASC/caspase-1, beta-gal luminescence, 24 h. inhibition, % at 10 µM. 330,000 tested, 0.39% active;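 active = inhibition of 50% or more; inactive = inhibition below 50%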
Bfl-1 A1 inh: inhibitors of the anti-apoptotic protein A1, read as caspase activation. AID 2462. MEF A1-2A-BIM cells, Caspase-Glo 3/7 luminescence, 3 h; percent of clofoctol response, vehicle zero. caspase activation, % (test concentration not listed). 330,000 tested, 0.066% active;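 active = over half of replicate activation scores above 10%, or exactly half above 10 with the replicate mean above 10; inconclusive = replicate mean below 10 yet half the replicates above 10; inactive = over half of replicates below 10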
MC4R barr agon: activates human MC4R beta-arrestin recruitment | P32245 | U2OS MC4R beta-arrestin complementation, luminescence; percent of melanotan II response, DMSO zero | activation, % at 8.9 µM | 360,000 tested, 0.98% active;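 active = activation above a per-plate cutoff, the mean activation of sample wells on that plate plus 3 SD, cut at about 8% in these data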
Tb MetRS conf: Trypanosoma brucei MetRS inhibition confirmed; shares compounds with Tb MetRS inh; T. brucei MetRS enzyme, luminescence (ATP depletion); inhibition, % at 11.9 µM; 1,400 tested, 93% active; AID 624412; in the data active = inhibition above about 7%
Jurkat cytotox: counter-screen for T. brucei MetRS inhibitors: Jurkat cell cytotoxicity | inhibition, % at 8.3 µM | 1,400 tested, 12% active | AID 624413 | shares compounds with Tb MetRS inh | Jurkat cells viability, ATP luminescence; in the data active = inhibition above about 15%
Tb MetRS inh FP: T. brucei MetRS inhibition, orthogonal assay | 1,400 tested, 44% active | inhibition, % at 11.9 µM | shares compounds with Tb MetRS inh | purified T. brucei MetRS, fluorescence polarization; in the data active = inhibition above about 17%
Hits are given with their value; – = inactive; ? = inconclusive; · = no result given.

SMILES	MC4R antag cAMP	NALP1 inh	Tb MetRS inh	NLRP3 yeast inh	Bfl-1 A1 inh	MC4R barr agon	Tb MetRS conf	Jurkat cytotox	Tb MetRS inh FP
NC1=NC(=O)/C(=C\c2ccc(-c3ccc(Cl)cc3)o2)S1	–	–	9.1	–	–	–	34	22	49
CC(C)C(=O)OCC(=O)NCc1ccccc1Cl	–	–	–	–	–	–	·	·	·
CCC1CCCN1Cn1cnc2c([nH]c3ccc(Cl)cc32)c1=O (stereo not drawn)	–	–	5.8	–	–	–	18	–	–
COC(=O)CCS(=O)(=O)c1nc(-c2ccccc2)cc(C(F)(F)F)n1	–	–	–	–	–	–	·	·	·
COc1ccc(N(CC(=O)Nc2ccc(Cl)cc2)S(=O)(=O)c2c(C)n[nH]c2C)cc1	–	–	8.7	–	–	–	17.9	–	–
C=CCn1c(NCc2cc(Cl)ccc2O)nc2ccccc21	–	–	13.2	–	–	–	24.9	–	–
CC(C)(C)c1cc(CCC(=O)NNC(=O)c2ccncc2)cc(C(C)(C)C)c1O	–	·	–	–	·	–	·	·	·
CCc1ccc(/C=C/c2c([N+](=O)[O-])c(=O)n(C)c(=O)n2C)cc1	–	–	–	–	–	–	·	·	·
C=CCc1cccc(CNc2nc3ccccc3n2C(C)C)c1O	–	–	6.7	–	–	–	10.8	–	–
O=c1[nH]c(Nc2ccccc2)cc2cc(Br)ccc12	–	·	–	–	–	–	·	·	·
Cc1c(NS(=O)(=O)c2cccc(C(=O)NCc3cccc(Cl)c3)c2)c(=O)n(-c2ccccc2)n1C	–	·	18	·	·	–	43	–	27
CC/C(O)=C1\C(=O)CCCC1=NCc1nc2ccccc2[nH]1	–	–	8.9	–	–	–	16.4	–	–
COCCCNC(=S)NNC(=O)c1ccc(S(=O)(=O)N2CCC(C)CC2)cc1	–	–	59	–	–	–	80	–	50
C=CCNc1nc2cc(-c3ccccc3OC)sc2c(=O)n1C	–	·	–	·	·	–	·	·	·
Cc1cccc(NC(=O)CCC(=O)OCc2ccc(Br)cc2)c1	–	–	–	–	–	–	·	·	·
COC(=O)c1ccccc1NS(=O)(=O)c1ccc(F)cc1	–	–	–	–	–	–	·	·	·
O=C(COc1nsnc1N1CCOCC1)Nc1ccc(Br)cc1	–	–	20	–	–	–	43	–	25
O=C(CSc1nc(=O)n2ccccc2n1)Nc1ccc2c(c1)OCO2	–	·	–	–	–	–	·	·	·
COc1ccccc1NS(=O)(=O)c1cccc(NC(=O)Nc2ccccc2)c1	–	–	88	–	–	–	100	–	105
CC(O)(c1cccnc1)c1nc(-c2cc(F)cc(F)c2)cs1 (stereo not drawn)	–	·	–	·	·	–	·	·	·
CCN(c1ccccc1)S(=O)(=O)c1ccc(C(=O)NCC(=O)Nc2ccc(F)c(F)c2F)cc1	–	·	–	–	–	–	·	·	·
CCn1c(NCc2cc(OC)ccc2OC)nc2ccccc21	–	–	9.8	–	–	–	20	–	–
O=C(Nc1ccc(Cl)cc1)Nc1cc(S(=O)(=O)N2CCOCC2)ccc1N1CCCC1	–	–	38	–	–	–	60	–	35
O=C(Nc1ccc(F)c(F)c1)c1ccc(-n2cncn2)c([N+](=O)[O-])c1	–	·	37.0	–	–	–	58.1	–	28.9
O=C(CCc1nc2ccccc2c(=O)[nH]1)OCCOc1ccc(Cl)cc1	–	–	16	–	–	–	30	–	19
SMILES	MC4R antag cAMP	NALP1 inh	Tb MetRS inh	NLRP3 yeast inh	Bfl-1 A1 inh	MC4R barr agon	Tb MetRS conf	Jurkat cytotox	Tb MetRS inh FP
CN(Cc1cn(Cc2ccccc2)nn1)C1CN(Cc2cn(Cc3ccccc3)nn2)S(=O)(=O)C1 (stereo not drawn)	·	·	–	·	·	·	·	·	·
COc1cccc(OC)c1NC(=O)C1CCCN1C(=O)Nc1cccc(Cl)c1 (stereo not drawn)	–	–	–	–	–	–	·	·	·
COc1cccc(CNC(=O)CCCC(=O)NC(C)CCc2ccccc2)c1 (stereo not drawn)	–	–	–	–	–	–	·	·	·
O=C(CSc1ncccc1C(=O)O)Nc1ccc2c(c1)OCCO2	–	–	–	–	–	–	·	·	·
CCSc1nsc(NC(=O)Nc2ccccc2F)n1	–	–	7.0	–	–	–	13	–	–
Cc1cc(C(=O)NCC(=O)Nc2c(C)cccc2C)c2ccccc2n1	–	·	10.9	–	–	–	–	–	–
O=C(/C=C/c1ccc(Br)cc1)NC(=O)c1ccccc1O	–	–	7.2	–	–	–	8.8	–	–
Cc1ccc(C(=O)NCc2ccc3c(c2)OCO3)c(Cl)c1	–	·	–	·	·	–	·	·	·
NS(=O)(=O)c1ccc(CCNC(=O)c2cc(-c3cc(Cl)ccc3O)n[nH]2)cc1	–	–	32	–	–	–	38	–	36
Fc1ccccc1CSc1nc2ncc(Br)cc2[nH]1	–	–	5.9	–	–	–	14	–	17
CC(C)(C)C(=O)CSc1nc2ncc(Br)cc2[nH]1	–	–	7.5	–	–	–	18	–	–
O=Cc1ccc(-c2ccc([N+](=O)[O-])cc2Cl)o1	–	–	6.5	·	·	–	12.0	–	–
Cc1cc(OCc2cc(C(=O)N(C)C(C)c3ccccn3)no2)cc(C)c1Cl (stereo not drawn)	–	–	–	–	–	–	·	·	·
CC(=O)N1CCN(C(=O)c2cc3ccccc3o2)CC1	–	–	–	–	–	–	·	·	·
O=C(CC[C@H]1O[C@@H](n2ccc(=O)[nH]c2=O)[C@H](O)[C@@H]1O)N[C@H](Cc1ccccc1)C(=O)NCc1ccc2c(c1)OCO2	·	·	–	·	·	·	·	·	·
CC(=O)N1CCN(S(=O)(=O)c2cccc(C(=O)OCC(=O)N(CCC#N)c3ccc(F)cc3)c2)CC1	–	·	–	–	–	–	·	·	·
CN(c1ccccc1)S(=O)(=O)c1ccc(NC(=O)c2ccccc2)cc1	–	–	–	–	–	–	·	·	·
COc1ccccc1NS(=O)(=O)c1cccc(NC(=O)Nc2ccc(Cl)cc2)c1	–	–	51	–	–	–	78	–	103
CC(/C=N/NC(=O)c1ccc(Cn2cc([N+](=O)[O-])cn2)o1)=C\c1ccccc1	–	–	–	–	–	–	·	·	·
CN(C)c1ccc(-c2ccnc3c2CC(C)(C(=O)Nc2ccc(F)c(Cl)c2)O3)cc1 (stereo not drawn)	–	·	–	·	·	–	·	·	·
CCc1ccc(-c2n[nH]nc2C2=CC(=O)C[C@H](c3ccc(F)cc3)C2)cc1	–	·	–	·	·	–	·	·	·
COC(=O)c1ccc(C(=O)Nc2ccc(C(C)C)cc2N)cc1	–	–	–	–	–	–	·	·	·

Compound activity (PubChem)
